Sampled rows, rich in hits. Any-hit rate of the full collection: about 5.6%.
aDG glyco act: activators of alpha-DG glycosylation, primary screen, uHTS, Pro5-aDG cells, AlphaScreen. alpha-DG glycosylation AlphaScreen (IIH6); 0% Pro5, 100% B10-LARGE cell signal. activation, % at 10 µM. 0.22% of 360,000 active. AID 624168, 2012;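 active = activation of at least 8% versus controls, or a plate z-score of at least 8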;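 also: Pro5 are CHO cells carrying HIG-tagged alpha-DG that lacks glycosylation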
XBP1 UPR activ: activators of adaptive XBP1 UPR arm, primary screen, cell-based, CHO-XBP1 luciferase reporter, luminescence, uHTS. IRE1-XBP1 UPR activation; percent of tunicamycin response, DMSO as zero. activation, % at 20 µM. 0.33% of 330,000 active. AID 463104, 2010;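 active = versus positive control, 20 µM dose yields 30% or more activation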
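Material: IRE1-XBP1 luciferase reporter CHO line / Quantity: one thousand reporter cells per well / Buffer or medium: F12 with 10% serum / Compound: 20 µM single concentration, DMSO 1% / Times: 6 h treatment, 37 °C / Detection: Steady-Glo luciferase glow luminescence, 10 min after reagent addition / Benchmarks: tunicamycin high, DMSO low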
CHOP inhibitor: inhibitors of CHOP promoter induction, primary screen, cell-based, unfolded protein response, luciferase reporter. 3.8% of 220,000 active. CHO-K1 CHOP-promoter luciferase, tunicamycin-induced, 15-18 h. AID 2732, 2010. inhibition, % at 10 µM;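 active = compounds that reduced the stress-induced luciferase reporter signal by more than about 70% of percent inhibition, limit read from the data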
UPR CHOP act: activators of apoptotic CHOP UPR arm, primary screen, cell-based, CHO-CHOP luciferase reporter, luminescence, uHTS. UPR activation; percent of tunicamycin response over DMSO baseline. 0.34% of 330,000 active. AID 449763, 2010. activation, % at 10 µM;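 active = at 10 µM dose, activation of 40% or more, normalized to positive control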
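Assay system: CHO cells with stable CHOP pathway luciferase reporter; Buffer or medium: F12 plus 10% serum; Times: 16-18 h cell attachment, then 6 h compound exposure, 37 °C; Signal: luciferase luminescence; Read-out basis: percent activation relative to tunicamycin control; Control set: tunicamycin high control, DMSO low control.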
MPTP block: mitochondrial permeability transition pore inhibitors, primary screen, biochemical, isolated mouse mitochondria, absorbance. Ca2+ swelling absorbance, 30 min. inhibition, % at 10 µM. 1.4% of 360,000 active. AID 602449, 2012;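 active = inhibition of 50% or more, scaled per plate between neutral and stimulator controls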
GRIN3A LBD mod: binders of NR3A ligand-binding domain, primary screen, biophysical, differential scanning fluorimetry, uHTS; Glutamate receptor ionotropic, NMDA 3A (GRIN3A) ligand-binding domain; NR3A LBD differential scanning fluorimetry, Tm shift; 0% = protein alone, 100% = glycine-bound protein; Tm shift relative to glycine control, % at 25 µM; 2.5% of 340,000 active; AID 1259313, 2017;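 active = melting temperature shift of at least 10% of the positive control shift, at one fixed dose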
Of the large screens only hits and unclear results are named; the others gave an inactive call.

CCCC1C2C(=O)N(c3ccccc3OC)C(=O)C2ON1c1ccccc1 (centres undefined)	GRIN3A LBD mod 20
CC(=O)Nc1ccc(NC(=O)C(C)OC(=O)c2ccccc2NS(=O)(=O)c2cccs2)cc1 (centres undefined)	none
Nc1ccc(-n2c(N)c(C(=O)NCc3ccc4c(c3)OCO4)c3nc4ccccc4nc32)cc1	none (no result: CHOP inhibitor)
CC(=O)Nc1cccc(Oc2ccc3c(c2)C(=O)NC3=O)c1	none (no result: CHOP inhibitor)
Cc1ccc(NC(=O)Nc2cccnc2)cc1Cl	GRIN3A LBD mod 30.7 (no result: XBP1 UPR activ, CHOP inhibitor, UPR CHOP act)
O=C(NCCC1=CCCCC1)C(=O)NCC(c1ccco1)N1CCN(c2ccccc2)CC1 (centres undefined)	CHOP inhibitor 94.3
C=CCC(C)(NCc1ccccc1)c1ccc(C)cc1 (centres undefined)	CHOP inhibitor 75.2
CC(C(=O)O/N=C(\N)c1ccccn1)c1ccc([N+](=O)[O-])cc1 (centres undefined)	none (no result: CHOP inhibitor)
CC(=O)c1ccc(N2C(=O)CC(N3CCN(S(=O)(=O)c4cc(C)ccc4C)CC3)C2=O)cc1 (centres undefined)	none (no result: CHOP inhibitor)
COc1ccc(C2=NOC(C(=O)NCc3ccco3)C2)cc1 (centres undefined)	GRIN3A LBD mod 11
COc1ccc(C(O)(C(=O)NNc2ccc(C)cc2)c2cccs2)cc1 (centres undefined)	none
CCc1ccc(C(C(=O)NC2CCCC2)N(Cc2cccnc2)C(=O)c2csnn2)cc1 (centres undefined)	none (no result: CHOP inhibitor)
Cc1ccc(C(=O)NC(=S)NNC(=O)COc2ccccc2C)cc1	CHOP inhibitor 102.6
Cc1ccc(NC(=O)CSc2ccc(C(N)=O)cc2[N+](=O)[O-])cc1C	none
COc1ccc(Nc2nc3c([nH]2)c(=O)[nH]c(=O)n3C)cc1	none
Cc1cc(S(=O)(=O)NCc2ccccc2)ccc1OCC(=O)NCc1ccncc1	GRIN3A LBD mod 13.0 (no result: CHOP inhibitor)
O=C1NC(=O)C2(CCCC2c2ccccc2)N1 (centres undefined)	none (no result: XBP1 UPR activ, CHOP inhibitor, UPR CHOP act)
CC(C)C1C(=O)N(Cc2cn(CC3CCCCC3)nn2)CCS(=O)(=O)N1Cc1ccc(-c2ccccc2)cc1 (centres undefined)	none (no result: XBP1 UPR activ, CHOP inhibitor, UPR CHOP act, GRIN3A LBD mod)
CC1=C(C(=O)N2CCCCCC2)CC(CC(=O)NCC2CCCCC2)C(=O)N1CCCN1CCCC1=O (centres undefined)	none (no result: XBP1 UPR activ, CHOP inhibitor, UPR CHOP act, GRIN3A LBD mod)
COc1ccc(CN(C(=O)c2cc(=O)c3ccccc3o2)C2CCS(=O)(=O)C2)cc1OC (centres undefined)	none (no result: CHOP inhibitor)
CSc1ccccc1OCc1cc(C(=O)N(C)CC2COCCO2)no1 (centres undefined)	GRIN3A LBD mod 13 (no result: CHOP inhibitor)
CCN(C[C@H]1N[C@@](CC)(C(=O)OC)[C@H]2C(=O)N(Cc3ccccc3)C(=O)[C@@H]12)C(=O)NC(C)C	none (no result: CHOP inhibitor)
CCCc1nn(C)c(C(=O)Nc2ccc(CC)cc2)c1Cl	none
O=C(NCc1nc2ccccc2[nH]1)C1=C[C@H](c2ccc(C(F)(F)F)cc2)C[C@H](OCCCCO)O1	none (no result: CHOP inhibitor)
O=C(COC(=O)/C=C/c1cccc(F)c1)Nc1ccc(Cl)cn1	CHOP inhibitor 73
Cc1ccc(S(=O)(=O)N2CCCC2C(=O)NCc2ccccc2Cl)cc1 (centres undefined)	none (no result: CHOP inhibitor)
OC[C@@H]1[C@@H](c2ccc(Cl)cc2)C(c2ccccc2)=NN1c1ccccc1	GRIN3A LBD mod 24 (no result: CHOP inhibitor)
NC(=O)c1cccc(N)c1	none (no result: aDG glyco act, XBP1 UPR activ, UPR CHOP act, MPTP block, GRIN3A LBD mod)
O=S1(=O)c2ccccc2OC(COCc2ccccc2)CN1Cc1ccccc1 (centres undefined)	GRIN3A LBD mod 18 (no result: CHOP inhibitor)
Cc1cc(Cl)ccc1OC(C)C(=O)Nc1ccc(S(=O)(=O)Nc2cnc3ccccc3n2)cc1 (centres undefined)	GRIN3A LBD mod 13.6
CCOc1ccc(NC(=O)CCc2c(C)nn(-c3ccc(N4CCCCC4)nn3)c2C)cc1	GRIN3A LBD mod 14.0 (no result: CHOP inhibitor)
O=C1OC(c2ccccc2)=N/C1=C\C=C\c1ccccc1[N+](=O)[O-]	CHOP inhibitor 70.7
Cc1cc(-c2cccc([N+](=O)[O-])c2)nc2ccc3ccccc3c12	GRIN3A LBD mod 27
CCCCCCSc1ncc(C#N)c(N)n1	CHOP inhibitor 84
CC(C)(C)c1nn2cnnc2n(/N=C/c2ccccc2)c1=O	none
Cc1cc(F)ccc1C(O)c1ncc(-c2ccc3ccccc3c2)[nH]1 (centres undefined)	none (no result: XBP1 UPR activ, CHOP inhibitor, UPR CHOP act, GRIN3A LBD mod)
COc1ccc(OCC(O)CNc2ccc(Br)cc2)cc1 (centres undefined)	CHOP inhibitor 85.5
Cc1c(C#N)c(O)n(CCO)c(=O)c1N=Nc1ccc2c(c1)COC2=O	CHOP inhibitor 94
Cc1ccc(OCCCC(=O)NNC(=O)c2ccccn2)cc1	none (no result: CHOP inhibitor)
Oc1ccc(/C=N/Nc2ccc(Cl)nn2)c(O)c1O	GRIN3A LBD mod 22 (no result: CHOP inhibitor)
C/C(=N/O)c1cc(C(C)(C)C)c(O)c(C(C)(C)C)c1	CHOP inhibitor 86
Cc1cc(F)ccc1-c1cc(C(=O)NCc2cccc(C(F)(F)F)c2)[nH]n1	none (no result: XBP1 UPR activ, CHOP inhibitor, UPR CHOP act, GRIN3A LBD mod)
COc1ccc(C2/C=C\CNCC(=O)N2Cc2ccc(F)cc2)cc1 (centres undefined)	none
O=S(=O)(NCc1ccccc1)NCc1ccccc1F	none
C/C(=N/NC(=O)c1ccc(O)cc1)c1cccc([N+](=O)[O-])c1	GRIN3A LBD mod 209
CC(CN1CCN(C)CC1)OC(=O)c1ccc(Cl)cc1 (centres undefined)	none
CC(=O)Nc1ccc(NC(=O)/C=C/c2ccccc2)cc1	none
CC(=O)Nc1ccc(S(=O)(=O)Nc2cccc(-c3nc4ccccc4o3)c2)cc1	GRIN3A LBD mod 12
Cc1ccc(C(=O)CC(=O)c2ccccc2)cc1	GRIN3A LBD mod 34 (no result: CHOP inhibitor)
CC(=O)OC1COC(N2CCc3cc(Br)c([N+](=O)[O-])cc32)C(OC(C)=O)C1OC(C)=O (centres undefined)	CHOP inhibitor 89
COc1ccc(/C=N/NC(=O)Cc2csc(Nc3cccc(C(F)(F)F)c3)n2)cc1C	CHOP inhibitor 81.2, GRIN3A LBD mod 21.7
O=C1OC(c2ccccc2)=N/C1=C\C=C\c1ccco1	GRIN3A LBD mod 20.5
COCCNC(=O)c1c(N)n(-c2ccccc2)c2nc3ccccc3nc12	none
C=C(C)COc1ccc(-c2[nH]ncc2-c2ccc(OC)c(OC)c2)c(O)c1	none (no result: CHOP inhibitor)
O=c1oc(C2(O)CCCCC2)cc2ccc(-c3ccc4[nH]ccc4c3)cc12	GRIN3A LBD mod 11 (no result: CHOP inhibitor)
NC(=O)c1nc(C2CCCCC2)nc2c1[nH]c(=O)n2-c1ccc(F)cc1	CHOP inhibitor 89
Cc1ccc(C(=O)NC(NC(=S)Nc2ccc(S(N)(=O)=O)cc2)C(Cl)(Cl)Cl)cc1 (centres undefined)	GRIN3A LBD mod 19
CN1/C(=C\C(=O)COc2ccc3c(c2)OCO3)C(C)(C)c2ccccc21	CHOP inhibitor 85
CCC(=O)Nc1ccc(NC(=O)/C=C/c2ccc(Cl)cc2)cc1	GRIN3A LBD mod 20
CCCCN1CC(COCc2ccccc2)Oc2ccccc2S1(=O)=O (centres undefined)	GRIN3A LBD mod 17 (no result: CHOP inhibitor)
CCCCN1CC(COCc2ccccc2)Oc2cccc(F)c2S1(=O)=O (centres undefined)	GRIN3A LBD mod 14 (no result: XBP1 UPR activ, CHOP inhibitor, UPR CHOP act)
